# Tests used:
# [1] = Partition coefficient (logP); format: physicochemical; conditions: octanol/water
# Summary of the method: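 Shake partitioning between octanol and distilled water gave log P. For carboxylate substituents, log P was taken in 0.1 N NaOH, with Na+ as counterion.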
# L1210 [2] = experiment: Toxicity against L-1210 leukemia cells in mice after intraperitoneal administration, activity is expressed as LD10; conditions: mouse, in vivo, ip
# L1210 [3] = experiment: Tested for 3 log kill of leukemia cells; format: functional, Mus musculus
# Summary of the method: (§1)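 L-1210 leukemia cells (10^4) were inoculated intracerebrally into BDF2 mice, and drug was given intraperitoneally. The end point was the dose giving 3 log kill, expressed as log 1/C. The value comes from one or more individual experiments.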
# Mus musculus [4] = species on record: Mus musculus; experiment: Tested for 3 log kill of leukemia cells (i.e., a reduction of 1000-fold in tumor cells); format: functional; summary of the method: as §1
# Mus musculus [5] = experiment: Tested for toxicity against L-1210 leukemia cells in mice after ip administration, activity is expressed as LD10; format: organism-based; conditions: in vivo
Compound,logP ([1]; read-out: logP),log(1/LD10) (L1210 [2]),log(1/C) (L1210 [3]),logP [1],log(1/C) (Mus musculus [4]),log(1/LD10) (Mus musculus [5])
CC(C)(Cc1ccccc1)NC(=O)N(CCCl)N=O,3.42,-0.422,0.737,,,
CC12CC3(C)CC(C)(C1)CC(NC(=O)N(CCCl)N=O)(C2)C3,5.75,-0.384,0.783,,,
O=NN(CCF)C(=O)NC1CCS(=O)(=O)CC1,-0.39,0.922,1.92,,,
CC(NC(=O)N(CCCl)N=O)C(=O)O (stereo unspecified),0.5,0.511,0.918,,,
O=NN(CCCl)C(=O)NC1CS(=O)(=O)CS(=O)(=O)C1,-0.9,0.842,1.9,,,
O=NN(CCCl)C(=O)NC(C(=O)O)C1CCCCC1 (stereo unspecified),2.89,0.602,1.23,,,
O=NN(CCCl)C(=O)NC1CCC(CCl)CC1 (stereo unspecified),3.01,0.658,1.27,,,
O=NN(CCCl)C(=O)NC1CSCSC1,2.08,1.07,1.81,,,
NC(=O)N(CCCl)N=O,0.57,1.43,1.05,,,
CN(C(=O)N(CC/C=N/C(=O)N(CCCl)N=O)N=O)C1CCCCC1,3.19,-0.207,0.353,,,
CC(C)C1CCC(NC(=O)N(CCF)N=O)CC1 (stereo unspecified),3.67,0.388,1.05,,,
O=NN(CCF)C(=O)NC1CCC(NC(=O)N(CCCl)N=O)CC1 (stereo unspecified),2.41,0.595,1.37,,,
Cc1cccc(C)c1NC(=O)N(CCCl)N=O,2.57,0.864,1.29,,,
O=NN(CCCl)C(=O)N[C@@H]1CCC[C@@H](O)C1,1,0.795,1.44,,,
COC(=O)[C@H]1CC[C@@H](NC(=O)N(CCCl)N=O)CC1,1.89,0.733,1.51,,,
CC(=O)O[C@H]1CCCC[C@@H]1NC(=O)N(CCCl)N=O,2.56,0.91,1.65,,,
O=NN(CCF)C(=O)N[C@H]1CC[C@@H](C(=O)O)CC1,,,,1.1,1.06,
O=NN(CCCl)C(=O)N[C@H]1CC[C@H](O)CC1,,,,1.1,,0.774
CC(=O)O[C@H]1CCCC[C@H]1NC(=O)N(CCCl)N=O,1.96,0.776,1.24,,,
O=NN(CCCl)C(=O)NC1CCS(=O)(=O)C1 (stereo unspecified),0.57,1.13,1.82,,,
O=NN(CCCl)C(=O)NC1C=CCCC1 (stereo unspecified),2.45,0.848,1.16,,,
CCC1CCC(NC(=O)N(CCF)N=O)CC1 (stereo unspecified),3.26,0.515,0.736,,,
O=NN(CCCl)C(=O)NC(CCC(=O)O)C(=O)O (stereo unspecified),0.6,0.037,0.87,,,
CC(=O)OC1OC(C)C(OC(C)=O)C(OC(C)=O)C1NC(=O)N(CCCl)N=O (stereo unspecified),1.32,1.21,1.93,,,
O=NN(CCCl)C(=O)N[C@H]1C(O)O[C@H](CO)[C@@H](O)[C@@H]1O (stereo in doubt; 75) [CHLOROZOTOCIN],,1.03,1.76,-1.02,,
O=NN(CCCl)C(=O)N[C@H]1C(O)O[C@H](CO)[C@@H](O)[C@@H]1O (stereo in doubt; 103) [CHLOROZOTOCIN],,0.928,1.46,-0.66,,

# From ChEMBL document CHEMBL1121539, “Antitumor structure-activity relations. Nitrosoureas vs. L-1210 leukemia” (J Med Chem, 1980)
